The values below come from ChEMBL document CHEMBL5321249, “Appraisal of Fungus-Derived Xanthoquinodins as Broad-Spectrum Anti-Infectives Targeting Phylogenetically Diverse Human Pathogens” (J Nat Prod, 2023).

Where only a bound is given, the exact number is not on record here.

In general, EC50 refers to the concentration that produces a half-maximal response.

One data set deals with Cryptosporidium parvum. In words: Antiparasitic activity against Nanoluciferase-tagged Cryptosporidium parvum infected in human HCT-8 cells assessed as inhibition of parasite growth incubated for 48 hrs by NanoGlo luciferase reagent based assay. The data set is classed as functional, organism-based. The following applies: HCT-8, 48 h. The method, boiled down:
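HCT-8 cells grown 48 h to 50–75% confluence; calf-propagated oocysts activated 15 min in 10% bleach at room temperature, DPBS-washed, 5 × 10^3 per well in RPMI-1640 with 10% heat-inactivated FBS and penicillin-streptomycin plus graded compound, 48 h at 37 °C, 5% CO2. Lysed monolayers read with Nano-Glo; growth relative to infected untreated wells, no-parasite background; variable-slope sigmoidal EC50.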

A short description of data set [1]: Cytotoxicity against human HepG2 cells incubated for 48 hrs by MTS based assay. It counts as toxicity, cell-based. A general note: Tetrazolium assays rely on reduction of a dye to a coloured formazan, in cell work by metabolically active cells.
Data set [2] is described as follows: Selectivity index, ratio of EC50 for cytotoxicity against human HepG2 cells to EC50 for antimalarial activity against asynchronous Plasmodium falciparum Dd2 infected in human A+ erythrocytes. The data set is classed as toxicity, cell-based. The following applies: read-out: Ratio EC50. The method, boiled down:
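SI is HepG2 EC50 over P. falciparum Dd2 EC50. Asynchronous-stage parasites were assayed by SYBR Green I fluorescence with chloroquine-treated and untreated controls, and EC50 came from dose–response fits. HepG2 cytotoxicity used an MTS absorbance assay in triplicate up to 25 μM, with a 5% Triton X-100 zero-viability control and a no-treatment control.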

The next data set concerns Plasmodium falciparum. Kind of data set: Antimalarial activity against asynchronous Plasmodium falciparum Dd2 infected in human A+ erythrocytes incubated for 72 hrs by SYBR Green I dye based assay. It counts as functional, organism-based. Particulars: Dd2, Erythrocyte.
A further data set has as its system Mycoplasma genitalium. In words: Antibacterial activity against Mycoplasma genitalium G37 assessed as bacterial growth inhibition incubated for 6 to 7 days by microbroth dilution assay. It counts as functional, organism-based. Particulars: Mycoplasmoides genitalium. The method, boiled down:
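M. genitalium G37 from frozen stock grown 2 days in SP-4 broth at 37 °C, 5% CO2, to log phase; 0.45 μm-filtered, diluted 1:200 in SP-4 with 7.5% FBS, ~10^4 CFU per well with 2-fold serial compound dilutions in triplicate.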
In general terms: In broth dilution the organism is exposed to a series of concentrations in liquid medium.

The next data set deals with Trichomonas vaginalis. Kind of data set: Antiparasitic activity against Trichomonas vaginalis Donne PRA-98 incubated for 17 hrs by glutaraldehyde/propidium iodide/acridine orange staining based high-content imaging analysis. The following applies: Donne PRA-98, 17 h. It counts as functional, organism-based.
Data set [3] is described as follows: Selectivity index, ratio of EC50 for cytotoxicity against human HepG2 cells to EC50 for antiparasitic activity against Nanoluciferase-tagged Cryptosporidium parvum infected in human HCT-8 cells assessed as inhibition of parasite growth. It counts as toxicity, cell-based. Particulars: read-out: Ratio EC50. In outline:
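For the parasite, 5 × 10^3 bleach-activated Nanoluciferase-tagged oocysts per well infected HCT-8 monolayers at 50–75% confluence in RPMI-1640 with 10% FBS. They were incubated 48 h at 37 °C, 5% CO2, then lysed for luminescence. Growth was expressed as percent of infected untreated wells and fitted by variable-slope sigmoidal dose–response.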

Data set [4] can be described thus: Selectivity index, ratio of EC50 for cytotoxicity against human HepG2 cells to EC50 for antibacterial activity against Mycoplasma genitalium G37. It counts as cell-based. Particulars: read-out: Ratio EC50. In outline:
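SI is HepG2 EC50 over M. genitalium G37 EC50. G37 (~10^4 CFU/well) was grown in SP-4 broth with 7.5% FBS against 2-fold serial dilutions in triplicate for 6–7 days at 37 °C, 5% CO2. Genomes were quantified by 16S rRNA qPCR against untreated wells. HepG2 cytotoxicity used an MTS assay in triplicate, maximum 25 μM, with Triton X-100-lysed and untreated controls.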

A short description of data set [5]: Selectivity index, ratio of EC50 for cytotoxicity against human HepG2 cells to EC50 for antiparasitic activity against Trichomonas vaginalis Donne PRA-98. It counts as toxicity, cell-based. The following applies: read-out: Ratio EC50. In outline:
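Trichomonads (4 × 10^4 per well) under microaerophilic conditions were treated with compound at no more than 0.5% DMSO for 17 h. Cells were then fixed with glutaraldehyde, propidium iodide and acridine orange, shaken, incubated 3 h at 37 °C, and counted by high-content imaging.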

Regarding `CCOc1ccc2cc(-c3nn(CC4CCN(C)CC4)c4ncnc(N)c34)ccc2c1`, the concentration giving a half-maximal response (EC50) with Cryptosporidium parvum amounted to 1.1 µM.
In data set [1], `Cc1cc(O)c2c(c1)[C@@H]([C@H]1c3cc(C)cc(O)c3C(=O)c3c(O)cc(O)cc31)c1cc(O)cc(O)c1C2=O` gave a 50% effective concentration (EC50) at 48 h of 13.8 µM. Moreover, the selectivity ratio in data set [2] is 8.6. Moreover, the concentration giving a half-maximal response (EC50) in the data set on Plasmodium falciparum is 1.65 µM; in the data set with Cryptosporidium parvum, above 7.2 µM; in the data set on Mycoplasma genitalium it was above 10 µM; in the data set on Trichomonas vaginalis, above 10 µM.
As to `COC(=O)[C@]1([C@@H]2CCC(=O)O2)CC(=O)c2c(cc3c(c2O)[C@@H]2C=C[C@@]4(C3)C(=O)c3cc(C)cc(O)c3C(=O)[C@]4(O)C2=O)O1`, the EC50 at 48 h in data set [1] is above 25 µM. The concentration giving a half-maximal response (EC50) with Plasmodium falciparum is above 5 µM; in the data set on Cryptosporidium parvum it was above 6 µM; with Mycoplasma genitalium it was above 10 µM; in the data set with Trichomonas vaginalis it was above 10 µM.
Take `COC(=O)[C@@]12Oc3cc4c(c(O)c3C(=O)C1=C(O)CC[C@@H]2O)[C@@H]1C=C[C@@]2(C4)C(=O)c3cc(C)cc(O)c3C(=O)[C@]2(O)C1=O`: in data set [1], the concentration giving a half-maximal response (EC50) at 48 h is above 25 µM. Further, the 50% effective concentration (EC50) with Plasmodium falciparum is above 5 µM; in the data set with Cryptosporidium parvum, above 10 µM; in the data set with Mycoplasma genitalium, above 10 µM; in the data set with Trichomonas vaginalis it was above 10 µM.
Turning to `COC(=O)[C@]1([C@@H](O)CCC(=O)O)CC(=O)c2c(cc3c(c2O)[C@@H]2C=C[C@@]4(C3)C(=O)c3cc(C)cc(O)c3C(O)=C4C2=O)O1`, the EC50 at 48 h in data set [1] was above 25 µM. In addition, the EC50 is above 5 µM in the data set with Plasmodium falciparum, above 10 µM with Cryptosporidium parvum, above 10 µM with Mycoplasma genitalium and above 10 µM in the data set with Trichomonas vaginalis.
Molecule `COC(=O)[C@]1([C@@H]2CCC(=O)O2)CC(=O)c2c(O)cc(C)cc2O1` gave a half-maximal effective concentration (EC50) at 48 h in data set [1] above 25 µM. The half-maximal effective concentration (EC50) was above 5 µM in the data set on Plasmodium falciparum, above 40 µM in the data set with Cryptosporidium parvum, above 10 µM in the data set with Mycoplasma genitalium and above 10 µM with Trichomonas vaginalis.
With `COC(=O)[C@]1([C@@H](O)CCC(=O)O)CC(=O)c2c(cc3c(c2O)[C@@H]2C=C[C@@]4(C3)C(=O)c3cc(C)cc(O)c3C(=O)[C@]4(O)C2=O)O1`, the EC50 at 48 h in data set [1] is above 25 µM. In addition, the EC50 with Plasmodium falciparum was above 5 µM; with Cryptosporidium parvum it was above 10 µM; with Mycoplasma genitalium, above 10 µM; in the data set on Trichomonas vaginalis, above 10 µM.
`COC(=O)[C@@]12Oc3cc4c(c(O)c3C(=O)[C@]1(O)C(=O)CC[C@@H]2O)[C@@H]1C=C[C@@]2(C4)C(=O)c3cc(C)cc(O)c3C(=O)[C@]2(O)C1=O` displayed a half-maximal effective concentration (EC50) at 48 h in data set [1] above 25 µM. Also, the EC50 in the data set on Plasmodium falciparum was above 5 µM; in the data set on Cryptosporidium parvum it was above 10 µM; with Mycoplasma genitalium, above 10 µM; with Trichomonas vaginalis, above 10 µM.
In the case of `COC(=O)[C@]12Oc3c(c(O)cc4c3[C@@H]3C=C[C@@]5(C4)C(=O)c4cc(C)cc(O)c4C(=O)[C@]5(O)C3=O)C(=O)C1=C(O)CC[C@@H]2O`, the EC50 at 48 h in data set [1] was above 25 µM. Moreover, the EC50 with Plasmodium falciparum was above 5 µM; in the data set with Cryptosporidium parvum it was above 10 µM; with Mycoplasma genitalium it was above 10 µM; in the data set with Trichomonas vaginalis it was above 10 µM.
In the case of `Cc1cc(O)c2c(c1)[C@@H]([C@@H]1c3cc(C)cc(O)c3C(=O)c3c(O)cc(O)cc31)c1cc(O)cc(O)c1C2=O` (relative stereo), the EC50 at 48 h in [1] stood at 10.2 µM. In addition, in [2], the selectivity ratio worked out at 9.1. The EC50 with Plasmodium falciparum is 1.12 µM; in the data set on Cryptosporidium parvum, above 2.4 µM; with Mycoplasma genitalium, above 10 µM; in the data set with Trichomonas vaginalis, above 10 µM.
`CC[C@H]1OC(=O)[C@H](C)[C@@H](O[C@H]2C[C@@](C)(OC)[C@@H](O)[C@H](C)O2)[C@H](C)[C@@H](O[C@@H]2O[C@H](C)C[C@H](N(C)C)[C@H]2O)[C@](C)(O)C[C@@H](C)CN(C)[C@H](C)[C@@H](O)[C@]1(C)O` [AZITHROMYCIN]: the EC50 in the data set with Mycoplasma genitalium turned out to be 0.0005 µM.
In the data set on Trichomonas vaginalis, `Cc1ncc([N+](=O)[O-])n1CCO` [METRONIDAZOLE] yielded an EC50 of 3.5 µM.
`COC(=O)[C@@]12Oc3cc4c(c(O)c3C(=O)C1=C(O)CC[C@@H]2O)[C@@H]1C=C[C@@]2(C4)C(=O)c3cc(C)cc(O)c3C(O)=C2C1=O` [XANTHOQUINODIN A1] registered an EC50 at 48 h in [1] above 25 µM. Moreover, the selectivity ratio in data set [2] is above 86; in data set [3], above 4.8; in [4], above 62.5; in [5], above 6.4. Moreover, the EC50 with Plasmodium falciparum came to 0.29 µM; in the data set with Cryptosporidium parvum, 5.2 µM; with Mycoplasma genitalium, 0.13 µM; in the data set with Trichomonas vaginalis, 3.9 µM.
For `COC(=O)[C@]12Oc3cc4c(c(O)c3C(=O)C1=C(O)CC[C@@H]2O)[C@@H]1C=C[C@@]2(C4)C(=O)c3cc(C)cc(O)c3C(O)=C2C1=O` [XANTHOQUINODIN A2], in [1], the EC50 at 48 h is above 25 µM. For the same molecule, the selectivity ratio in [2] was above 50; in data set [3], above 7.1; in data set [4], above 125; in data set [5] it was above 3.7. Besides, the EC50 with Plasmodium falciparum worked out at 0.5 µM; with Cryptosporidium parvum, 3.5 µM; in the data set on Mycoplasma genitalium it was 0.12 µM; in the data set with Trichomonas vaginalis it was 6.8 µM.
With `COC(=O)[C@]1([C@@H]2CCC(=O)O2)CC(=O)c2c(cc3c(c2O)[C@@H]2C=C[C@@]4(C3)C(=O)c3cc(C)cc(O)c3C(O)=C4C2=O)O1` [XANTHOQUINODIN A3], in [1], the EC50 at 48 h was above 25 µM. In addition, the EC50 in the data set on Plasmodium falciparum is above 5 µM; in the data set on Trichomonas vaginalis, above 10 µM.
